Measured values gathered from unrelated publications.
Compare with care: the assays were run in different laboratories.
KCNH2: Voltage-gated inwardly rectifying potassium channel KCNH2 (KCNH2, Homo sapiens, UniProt Q12809)

`CC(C)n1cc(C#N)c2cc(-n3cc(C(=O)O)cn3)ccc21` has a Tmax of 2.75 h (human, plasma; oral, 50 mg, single dose, fasted, healthy volunteers).
The inhibition of `CC(=O)N1CCC(C(=O)N2CCN3C(=O)c4cc(-c5ccccc5)ccc4NC(=O)C3C2)CC1` (stereo not shown) is reported as 56.8% (KCNH2; ion current, inhibitor, patch clamp; HEK293; 100 µM).
The tracer uptake of `COc1cccc(OC)c1-c1cc(C(=O)NC2(C(=O)O)C3CC4CC(C3)CC2C4)nn1-c1ccc(C(=O)N(C)CCCN(C)CCCN(C)C(=O)CN2CCN(CC(=O)[O-])CCN(CC(=O)[O-])CCN(CC(=O)[O-])CC2)cc1C(C)C.[177Lu+3]` (stereo not shown) is reported as 1.8 %ID/g (HT-29; bone; 4 h, tumour-bearing).
The MRT(0-inf) of `COc1nc(-c2cccc(-c3ccccc3)c2C)ccc1CNCCNC(=O)CCCCCCCCCCC(=O)N1CCN(CCNC(=O)c2cc3c(=O)n4cccc(C)c4nc3n(CCc3cccs3)c2=N)CC1` is reported as 7.2 h (male Sprague-Dawley rat, plasma; intraperitoneal, 4 mg/kg).
`O=C(COc1ccc(Cl)cc1)NC12CC(c3nnc([C@H]4C[C@@H](OC(F)(F)F)C4)o3)(C1)C2` gave a Tmax of 4.03 h (human, plasma; oral, 45 mg, multiple doses, once daily, steady state, healthy volunteers).
`C[C@H]1Oc2cc(cnc2N)-c2c(nn(C)c2C#N)CN(C)C(=O)c2ccc(F)cc21` has an MRT(0-inf) of 8.14 h (male Sprague-Dawley rat, plasma; oral, 5 mg/kg, single dose).
The inhibition of `COc1cc(N)c(Cl)cc1C(=O)NC1CCN(CCCOc2ccc(F)cc2)CC1OC` (stereo not shown) is reported as 60.7% (KCNH2; ion current, inhibitor, patch clamp; HEK293; 50 nM).
With `CCOC(=O)C1=C(CN2CCC[C@@H]2C(=O)Nc2ccc(B(O)O)cc2)NC(c2nccs2)=N[C@H]1c1ccc(F)cc1Br` the inhibition was 83% (KCNH2; ion current, inhibitor, patch clamp; HEK293; 30 µM, pH 7.4).
With `COc1ccc2c(c1)CN(C(=O)CCN1CCC(Cc3ccccc3)CC1)CC[S@@+]2[O-]` the Tmax was 0 h (male human, plasma; intravenous, 0.6 mg/kg, healthy volunteers).
With `N[C@H]1C(O)O[C@H](CO)[C@@H](O)[C@@H]1O` (stereo partly shown) the viability was 97.9% (Caco-2; cell growth or viability, CCK-8; 50 mM).
`NC(=O)c1ncn([C@@H]2O[C@H](CO)[C@@H](O)[C@H]2O)n1` gave a CC50 of 104 µM (RD; cell growth or viability, MTT).
With `CC(C)NC(=O)COc1cccc(-c2nc(Nc3ccc4[nH]ncc4c3)c3ccccc3n2)c1` the IC50 was > 1 µM (Bile salt export pump (ABCB11, Homo sapiens, UniProt O95342); transporter uptake, inhibitor, radiometric).
The inhibition of `CN1C[C@H](COc2nccc3c(NCc4ccco4)cc(Cl)nc23)OC1=O` is reported as 8.8% (KCNH2; ion current, inhibitor; HEK293; 1 µM).
